Source: PubChem (several laboratories)
Hits are enriched below; roughly 1.8% of the tested compounds scored in any of these assays.
AI-2 QS mod: modulates the Vibrio harveyi AI-2 quorum sensing system | Vibrio harveyi JMH597 AI-2 luminescence/OD600 ratio, 9 h; active compounds read low; strain lacks LuxN and CqsS sensors; 0 = neutral-control median | activity change, % at 7.5 µM | 0.4% of 300,000 active | AID 2094; in the data active = activity change below about -75%, passing the limit was not always enough; inconclusive = no clear call, values can overlap the other calls;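 note: luminescence divided by OD600 gain over 9 h not by final OD600 alone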
ATG4B inh: inhibitors of human ATG4B cysteine protease; Q9Y4P1; ATG4B cleavage of LC3-PLA2, NBD-HPC fluorescence, 1 h; inhibition, % at 8.33 µM; 0.51% of 340,000 active; AID 504462; in the data active = inhibition above about 40%
LANA-H2B inh: blocks KSHV LANA binding to histone H2A/H2B; cell-free LANA-H2A/H2B peptide, fluorescence polarization; Q9QR71; AID 2629; inhibition, % (concentration not given with the values); 0.6% of 320,000 active; in the data active = inhibition mostly above about 10%, no sharp cut-off; inactive = mostly below about 6.7%
A1 inh: inhibitors of the anti-apoptotic protein A1, read as caspase activation; MEF A1-2A-BIM cells, Caspase-Glo 3/7 luminescence, 3 h; percent of clofoctol response, vehicle zero; AID 2462; caspase activation, % (test concentration not listed); 0.066% of 330,000 active;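 active = over half of replicate activation scores above 10%, or exactly half above 10 with the replicate mean above 10; inconclusive = replicate mean below 10 yet half the replicates above 10; inactive = over half of replicates below 10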
HDAC3 inh: human HDAC3 inhibition. inhibition, % at 8.3 µM. recombinant HDAC3, fluorogenic peptide/trypsin coupled, fluorescence. 0.15% of 320,000 active. O15379; in the data active = inhibition above about 26%, passing the limit was not always enough; inconclusive = no clear call, values can overlap the other calls
HKDC1 inh: HKDC1 (human) hexokinase inhibition | AID 493160 | recombinant HKDC1, G6PDH/diaphorase resazurin coupled fluorescence | 0.16% of 340,000 active | inhibition, % at 20 µM;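 active = inhibition above about 35% when tested at 20 µM, limit read from the data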
Target sequence (Q2TB90 whole entry, looked up): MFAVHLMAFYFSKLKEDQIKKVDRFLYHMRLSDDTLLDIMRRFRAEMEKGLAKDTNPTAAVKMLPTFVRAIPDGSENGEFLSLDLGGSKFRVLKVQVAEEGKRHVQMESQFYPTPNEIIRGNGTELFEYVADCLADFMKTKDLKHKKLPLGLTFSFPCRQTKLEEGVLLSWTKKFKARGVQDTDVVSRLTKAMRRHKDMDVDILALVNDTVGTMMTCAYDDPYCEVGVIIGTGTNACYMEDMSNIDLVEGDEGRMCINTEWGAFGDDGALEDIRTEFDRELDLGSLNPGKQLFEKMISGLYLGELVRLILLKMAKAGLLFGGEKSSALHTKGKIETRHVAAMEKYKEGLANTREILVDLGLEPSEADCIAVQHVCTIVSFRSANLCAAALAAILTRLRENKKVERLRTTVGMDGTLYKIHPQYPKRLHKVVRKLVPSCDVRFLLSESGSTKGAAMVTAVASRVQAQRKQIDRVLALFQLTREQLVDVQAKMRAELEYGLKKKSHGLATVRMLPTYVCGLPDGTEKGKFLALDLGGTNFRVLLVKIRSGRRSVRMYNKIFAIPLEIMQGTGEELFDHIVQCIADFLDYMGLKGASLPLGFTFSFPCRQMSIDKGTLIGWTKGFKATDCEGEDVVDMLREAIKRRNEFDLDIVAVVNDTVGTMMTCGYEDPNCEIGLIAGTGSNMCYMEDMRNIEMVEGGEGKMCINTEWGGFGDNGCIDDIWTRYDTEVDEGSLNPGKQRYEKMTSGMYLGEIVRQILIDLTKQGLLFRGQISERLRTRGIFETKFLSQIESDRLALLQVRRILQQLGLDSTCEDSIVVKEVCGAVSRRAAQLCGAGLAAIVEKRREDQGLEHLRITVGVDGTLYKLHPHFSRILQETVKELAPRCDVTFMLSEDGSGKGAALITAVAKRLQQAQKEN
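test system = in-house recombinant HK5 (HKDC1) enzyme | amount = HKDC1 at 5 µg/mL | control set = DMSO-enzyme wells negative, buffer-substituted wells positive | compound = one dose of 20 µM, 1% DMSO | schedule = reaction time 90 min, room temperature, protected from light | technique = resorufin fluorescence at 613 nm | reagent = glucose with 1 mM ATP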
ATG4B conf: confirmation of human ATG4B inhibitors; shares compounds with ATG4B inh; ATG4B protease fluorescent substrate cleavage assay; inhibition, % at 8.33 µM; 92% of 320 active; AID 504757; in the data active = inhibition above about 39%
PLA2 ctr: PLA2 (human) inhibition in ATG4B counter-screen. shares compounds with ATG4B inh. purified PLA2, NBD-C6-HPC fluorescence, 45 min. inhibition, % at 8.33 µM. 66% of 1,600 active. AID 588402; in the data active = inhibition above about 50%
Of the large screens only hits and unclear results are named; the others gave an inactive call (follow-up assays come after a bar, where shown).

O=C(N/N=C/c1ccco1)c1cc2ccccc2o1	none
CCSc1nc2c(c(=O)[nH]1)C(c1cccnc1)C(C(=O)OC)=C(C)N2 (stereo not given)	none
Cc1nn(CCCC(=O)NCCc2ccccc2)c(C)c1[N+](=O)[O-]	none
O=C(c1cccnc1)n1nc(NCc2ccccc2)nc1NCc1ccccc1	ATG4B inh 41.8 | PLA2 ctr inactive
CN(Cc1ccccc1)C(=O)COC(=O)c1ccccc1SCC(=O)N1CCCC1	none (no result: AI-2 QS mod, LANA-H2B inh, A1 inh, HDAC3 inh)
Fc1ccc(OCc2nc3ccccc3s2)cc1	none
COc1ccc(-c2csc(NC(=O)c3ccccc3NS(=O)(=O)c3ccc(F)c(F)c3)n2)cc1	ATG4B inh 69.3 | PLA2 ctr 80.5
COc1ccc(/C(C)=N/NC(=O)c2sccc2-n2cccc2)cc1	none
NC(=O)c1ncn([C@@H]2O[C@H](CNCc3cccn3-c3ccncc3)[C@@H](O)[C@H]2O)n1	none (no result: AI-2 QS mod, LANA-H2B inh, A1 inh, HDAC3 inh)
COc1ccccc1N1CCN(C(c2ccccn2)c2nnnn2C2CCCCC2)CC1 (stereo not given)	none
c1ccc(Nc2ccccc2)cc1	none
Cc1ccc(CS(=O)Cc2ccc(C(=O)NCc3ccccc3Cl)o2)cc1 (stereo not given)	ATG4B inh 42 | PLA2 ctr inactive
CCOC(=O)CSc1nc2ccccc2c(=O)n1CC1CCCC1	ATG4B inh 70.6 | PLA2 ctr 70.7
COc1ccc(C)cc1S(=O)(=O)N(CC(=O)Nc1cccc([N+](=O)[O-])c1)c1ccc(C)c(C)c1	ATG4B inh 88.1 | PLA2 ctr 90.2
CC(C)NC(=O)c1ccc(NC(=O)CC2SC(N3CCCCC3)=NC2=O)cc1 (stereo not given)	none (no result: AI-2 QS mod)
Cc1ccc(S(=O)(=O)N2[C@@H](c3ccc(C(C)(C)C)cc3)C(C(=O)O)=CC[C@H]2c2ccc(Cl)cc2)cc1	ATG4B inh 45.7 (no result: AI-2 QS mod, LANA-H2B inh, A1 inh, HDAC3 inh) | PLA2 ctr 54.5
CCOC(=O)CC[C@H](NC(=O)Cn1cc(C)c(=O)[nH]c1=O)C(=O)OCC	none (no result: AI-2 QS mod, ATG4B inh, LANA-H2B inh, A1 inh, HDAC3 inh)
CC1CCCCC1NC(=O)CCNS(=O)(=O)c1cc(Br)cnc1N (stereo not given)	none
O=C(CCNC(=O)c1ccco1)Nc1nc2ccccc2s1	none (no result: AI-2 QS mod, LANA-H2B inh, A1 inh, HDAC3 inh)
Cc1c(Cl)cccc1NC(=S)N1CCCN(Cc2ccc(F)cc2)C1	ATG4B inh 52 | PLA2 ctr 55
c1cc(CNC2C3CC4CC(C3)CC2C4)ccn1 (stereo not given)	none
Cc1ccc(-n2c(SCc3cn4ccsc4n3)nc3ccccc3c2=O)cc1	ATG4B inh 74 | PLA2 ctr 79
CCOc1c(Cl)cc(CNc2ccc(S(N)(=O)=O)cc2)cc1OC	none
O=S(=O)(c1ccc(N=C2NN=C(c3cc(F)ccc3F)CS2)cc1)N1CCOCC1	none (no result: AI-2 QS mod, LANA-H2B inh, A1 inh, HDAC3 inh)
O=C(NC(Cc1c[nH]c2ccccc12)C(=O)Nc1ccc(F)c([N+](=O)[O-])c1)c1cccs1 (stereo not given)	ATG4B inh 71 | PLA2 ctr 81
O=C(CCCn1c(=S)[nH]c2cc3c(cc2c1=O)OCO3)N1CCc2ccccc2C1	ATG4B inh 60.4 | PLA2 ctr 62.7
Cc1ccc(CNC(=O)CCc2nnc3ccc(N4CCC5(CC4)OCCO5)nn23)cc1	none
CC1CCCN(C(=O)COC(=O)C2CCN(S(=O)(=O)c3c(Cl)cccc3Cl)CC2)C1 (stereo not given)	none
CCN1/C(=C2\SC(=S)N(Cc3ccccc3)C2=O)Sc2ccccc21	A1 inh inconclusive
Cc1c(C(=O)N2CCc3ccccc3C2)sc2nc(-c3ccccc3)cn12	ATG4B inh 44.9 (no result: HDAC3 inh) | PLA2 ctr 53.0
O=C(Oc1c(-c2ccccc2)c(=O)n2c3c(cccc13)CC2)c1ccc(Cl)cc1	ATG4B inh 62.2 | PLA2 ctr 67.0
CCOC(=O)CSc1nc2ccccc2c(=O)n1CC	none
Cc1ccccc1NC(=S)N1CCCN(Cc2ccc(F)cc2)C1	none
CN(C(=O)COC(=O)C1CCN(S(=O)(=O)c2cccs2)CC1)c1ccccc1	HDAC3 inh inconclusive
O=C(c1ccc(-n2c(SCc3cccc(F)c3)nc3ccccc3c2=O)cc1)N1CCOCC1	ATG4B inh 48 | ATG4B conf 59 | PLA2 ctr inactive
CNCc1ccccc1Sc1cccc(O)c1	none
CC(=O)Nc1ccc(S(=O)(=O)Nc2nc3ccccc3nc2Nc2ccc3ccccc3c2)cc1	ATG4B inh 48.1 | PLA2 ctr 57.9
COc1ccc(Br)cc1/C=C(\C(=O)O)c1ccc(S(=O)(=O)N2CCCC2)s1	ATG4B inh 67 (no result: AI-2 QS mod) | PLA2 ctr 76
Cc1nn(-c2ccccc2)c(N)c1N=Nc1ccc2ccccc2c1	ATG4B inh 78.2 | PLA2 ctr 91.5
COc1ccc(N(CC(=O)N2CCC(Cc3ccccc3)CC2)S(C)(=O)=O)cc1	none
COc1ccccc1CNC(=O)c1ccccc1OCc1ccc(F)cc1	ATG4B inh 44.4 | ATG4B conf 74.8 | PLA2 ctr inactive
CCc1ccccc1N(CC)C(=O)C1CCN(c2ncnc3c2nc2n3CCCCC2)CC1	ATG4B inh 53 | PLA2 ctr 66
Cc1nn(CC(=O)N(C)C)c(=O)c2ccccc12	none
Cc1c(C(=O)O)sc2nc(/C=C/c3cccc(F)c3)[nH]c(=O)c12	none
O=C1NCC(Nc2ccc(Cl)cc2)C(=O)N1 (stereo not given)	none (no result: AI-2 QS mod, LANA-H2B inh, A1 inh, HDAC3 inh)
O=c1oc(-c2cccs2)nc2sc3c(c12)CCCC3	none
COC(=O)[C@H](NCc1ccc(OC)c(B(O)O)c1)C(C)C	none (no result: AI-2 QS mod, LANA-H2B inh, A1 inh, HDAC3 inh)
O=C(Oc1ccccc1/C=C\C(=O)c1cc2ccccc2o1)c1ccccc1	none
Cc1ccc(-c2nc3ccccc3[nH]2)cc1NC(=S)NC(=O)c1ccccc1Br	ATG4B inh 41.0 | PLA2 ctr 60.9
Cc1ccc2nc(-c3ccco3)c(Nc3ccccc3)n2c1	none
O=C(c1ccc(COc2ccc(Cl)cc2)cc1)N1CCCCC1	none
Cn1cnnc1SCC(=O)Nc1nc(-c2ccccc2)cs1	none
Cc1noc(/C=C/c2ccco2)c1S(=O)(=O)N1CCC(C(=O)N2c3ccccc3CC2C)CC1 (stereo not given)	ATG4B inh 47.7 | PLA2 ctr 75.8
